From ChEMBL document CHEMBL4177714, “Assessment of a pretomanid analogue library for African trypanosomiasis: Hit-to-lead studies on 6-substituted 2-nitro-6,7-dihydro-5H-imidazo[2,1-b][1,3]thiazine 8-oxides” (Bioorg Med Chem Lett, 2018)
≈ marks a conversion by molar mass, not a printed value.

Key:
[1] = Selectivity index, ratio of IC50 for cytotoxicity against mouse L929 cells to IC50 for antitrypanosomal activity against Trypanosoma brucei brucei 427 bloodstream forms; assay type: toxicity, cell-based; settings: read-out: Ratio IC50
[2] = Apparent permeability in MDCK2-MDR1 cells at 3 uM incubated over 150 mins at 37 degC by LC-MS/MS method; assay type: ADME, cell-based, Canis lupus familiaris; settings: dog, MDCK-MDR1
Outline: (§1)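 MDCK-MDR1 monolayer, apical-to-basolateral transport of compound at 3 μM, run with and without P-gp inhibitor GF120918 (2 μM). Apparent permeability (Papp) recorded; absorption quotient AQ = (Papp+918 − Papp)/Papp+918. Propranolol served as CNS-positive reference.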

[3] = tested on: Mus musculus; test: Time duration during which drug level in brain stays at or above MIC for antitrypanosomal activity against Trypanosoma brucei brucei TREU 667 infected in Webster mouse at 25 mg/kg, po bid; assay type: ADME, organism-based; settings: in vivo
[4] = Half life in mouse liver S9 subcellular fraction; assay type: ADME
Outline: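 Metabolic stability: compounds incubated 1 h with CD-1 mouse liver S9 subcellular fractions; half-life derived.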

[5] = Absorption quotient in MDCK2-MDR1 cells assessed as (Papp + GF120918 - Papp)/(Papp + GF120918) ratio at 3 uM incubated over 150 mins at 37 degC in presence of P-gp inhibitor GF120918 by LC-MS/MS method; assay type: ADME, cell-based, Canis lupus familiaris; settings: dog, mdck-mdr1, 2.5 h; outline: as §1
[6] = Selectivity index, ratio of IC50 for cytotoxicity against human MRC5 cells to IC50 for antitrypanosomal activity against Trypanosoma brucei brucei 427 bloodstream forms; assay type: toxicity, cell-based; settings: read-out: Ratio IC50
Outline: (§2)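 IC50 for growth inhibition of T. b. brucei 427, with cytotoxicity measured against human lung fibroblasts (MRC-5). Means of two or more independent experiments. Selectivity index is MRC-5 IC50 over T. b. brucei IC50.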

[7] = Ratio of drug level in brain to plasma in CD1 mouse at 78 mg/kg, po after 0.25 to 24 hrs by LC-MS/MS method; assay type: ADME, organism-based; settings: read-out: BPR
[8] = tested on: Trypanosoma brucei brucei; test: Antitrypanosomal activity against Trypanosoma brucei brucei 427 bloodstream forms; assay type: functional, organism-based; outline: as §2
[9] = tested on: Trypanosoma brucei brucei; test: Antitrypanosomal activity against Trypanosoma brucei brucei TREU 667 infected in Swiss Webster mouse assessed as infection cure rate at 25 mg/kg, po qd for 7 days starting 21 days post-infection (reference value: 0%); assay type: functional
[10] = tested on: Trypanosoma brucei brucei; test: Antitrypanosomal activity against Trypanosoma brucei brucei TREU 667 infected in Swiss Webster mouse assessed as mean relapse time at 10 mg/kg, ip administered as single dose on day 21 post-infection (reference value: 31 days); assay type: functional
Outline: (§3)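 CNS (stage 2) model: mice infected with T. b. brucei TREU 667. Berenil given as a single i.p. dose of 10 mg/kg on day 4 or on day 21 post-infection. Cure rate and mean relapse time recorded against vehicle-treated controls.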

[11] = tested on: Trypanosoma brucei brucei; test: Antitrypanosomal activity against Trypanosoma brucei brucei TREU 667 infected in Swiss Webster mouse assessed as infection cure rate at 10 mg/kg, ip administered as single dose on day 4 post-infection (reference value: 0%); assay type: functional; outline: as §3
[12] = tested on: Trypanosoma brucei brucei; test: Antitrypanosomal activity against Trypanosoma brucei brucei TREU 667 infected in Swiss Webster mouse assessed as infection cure rate at 10 mg/kg, ip administered as single dose on day 21 post-infection (reference value: 0%); assay type: functional; outline: as §3
[13] = tested on: Trypanosoma brucei brucei; test: Antitrypanosomal activity against Trypanosoma brucei brucei TREU 667 infected in Swiss Webster mouse assessed as infection cure rate at 200 mg/kg, po qd for 5 days; assay type: functional

## O=[N+]([O-])c1cn2c(n1)OC[C@@H](OCC#Cc1ccc(-c3ccc(C(F)(F)F)cc3)cn1)C2
[1]
  selectivity ratio: > 19
[2]
  Papp A→B at 2.5 h, 3 µM: 3.5 ×10⁻⁶ cm/s

## O=[N+]([O-])c1cn2c(n1)OC[C@@H](Oc1cc(-c3ccc(C(F)(F)F)nc3)ccn1)C2
[1]
  selectivity ratio: > 3.6

## O=C(Nc1ccc2c(c1)B(O)OC2)c1ccc(F)cc1C(F)(F)F
[3]
  Time: 12 h

## O=[N+]([O-])c1cn2c(n1)OCC(COc1ccc(-c3ccc(OC(F)(F)F)cc3)nc1)C2 (stereo not given)
[1]
  selectivity ratio: > 12
[2]
  Papp A→B at 2.5 h, 3 µM: 7.4 ×10⁻⁶ cm/s

## O=[N+]([O-])c1cn2c(n1)OCC(COc1ccc(-c3ccc(C(F)(F)F)cc3)nc1)C2 (stereo not given)
[1]
  selectivity ratio: > 36
[2]
  Papp A→B at 2.5 h, 3 µM: 11.7 ×10⁻⁶ cm/s

## CC1(COCc2ccc(OCc3ccccc3)cc2)Cn2cc([N+](=O)[O-])nc2[S+]1[O-] (stereo not given)
[1]
  selectivity ratio: > 77
[4]
  t1/2: 50 min

## COc1ccc(-c2ccc(O[C@@H]3COc4nc([N+](=O)[O-])cn4C3)nc2)cn1
[1]
  selectivity ratio: > 3.7

## O=[N+]([O-])c1cn2c(n1)OC[C@@H](OCCCc1ccc(-c3ccc(Oc4ccc(C(F)(F)F)cc4)cc3)cc1)C2
[1]
  selectivity ratio: > 43

## CC1(COCc2ccc(OCc3ccccc3)cc2)Cn2cc([N+](=O)[O-])nc2S1 (stereo not given)
[1]
  selectivity ratio: > 4.5
[4]
  t1/2: 31 min
[5]
  Ratio: 0

## O=[N+]([O-])c1cn2c(n1)SC(COCc1ccc(OCc3ccccc3)cc1)C2 (stereo not given)
[1]
  selectivity ratio: > 22
[4]
  t1/2: 67 min

## O=[N+]([O-])c1cn2c(n1)[S@+]([O-])C[C@@H](OCc1ccc(OC(F)(F)F)cc1)C2
[1]
  selectivity ratio: > 143

## O=[N+]([O-])c1cn2c(n1)[S+]([O-])CC(OCc1ccc(-c3ccc(OC(F)(F)F)cc3)cn1)C2 (stereo not given)
[6]
  selectivity ratio: > 500

## CN1CC(OCc2ccc(OCc3ccccc3)cc2)Cn2nc([N+](=O)[O-])cc21 (stereo not given)
[1]
  selectivity ratio: > 3.3
[4]
  t1/2: 38 min

## O=[N+]([O-])c1cn2c(n1)[S+]([O-])CC(OCc1ccc(OC(F)(F)F)cc1)C2 (stereo not given)
[1]
  selectivity ratio: > 63

## O=[N+]([O-])c1cn2c(n1)[S+]([O-])CC(OCc1ccc(OCc3ccccc3)cc1)C2 (stereo not given)
[1]
  selectivity ratio: > 667

## O=[N+]([O-])c1cn2c(n1)S(=O)(=O)CC(OCc1ccc(OC(F)(F)F)cc1)C2 (stereo not given)
[1]
  selectivity ratio: > 11

## O=[N+]([O-])c1cn2c(n1)S(=O)(=O)CC(OCc1ccc(OCc3ccccc3)cc1)C2 (stereo not given)
[1]
  selectivity ratio: > 303
[2]
  Papp A→B at 2.5 h, 3 µM: 3.69 ×10⁻⁶ cm/s

## O=[N+]([O-])c1cn2c(n1)OC[C@@H](NCc1ccc(OC(F)(F)F)cc1)C2
[1]
  selectivity ratio: > 13
[7]
  Kp: 2 to 3

## CC1(C)OB(O)c2cc(NC(=O)c3ccc(F)cc3C(F)(F)F)ccc21 [ACOZIBOROLE]
[8]
  IC50: 0.29 µg/mL (≈ 0.79 µM)
[9]
  Activity: 100%
[3]
  Time: 24 h

## CC(=O)NCC(=O)O.CC(=O)NCC(=O)O.N=C(N)c1ccc(/N=N/Nc2ccc(C(=N)N)cc2)cc1 [DIMINAZENE DIACETURATE]
[10]
  Time: 41 days
[11]
  Activity: 100%
[12]
  Activity: 0%

## CSc1ccc(OCc2ncc([N+](=O)[O-])n2C)cc1 [FEXINIDAZOLE]
[13]
  Activity: 88%
